Assay outcomes (PubChem BioAssay)
Rows were chosen to be rich in hits. Some 2.1% of all compounds tested hit in one or more screens of this group.
ABCB1 inh – ABCB1 efflux pump inhibitors, primary screen, cell-based, multiplex, flow cytometry, ABCG2 counter-screen | hit rate 0.067% among 190,000 | inhibition, % at 6.6 µM | CCRF-Adr cells, JC-1 efflux | ATP-dependent translocase ABCB1 (Homo sapiens), P08183; in the data active = inhibition above about 40%;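 also: 0% = vehicle and 100% = reference inhibitor; higher value means more JC-1 retained so stronger ABCB1 efflux block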
bCat nuc transl – modulators of beta-catenin nuclear translocation, primary screen, imaging, HeLa cells, immunofluorescence, high-content. hit rate 0.3% among 190,000. nuclear translocation activity, % at 5 µM;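 active = nuclear translocation activity above 50% at 5 µM, with a well cell count of 50 or more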;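 also: per-cell ratio of nuclear to cytoplasmic median beta-catenin stain intensity; plate controls were DMSO negative control for no effect and GSK-3 inhibitor IX positive control for full effect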
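System: HeLa cells, endogenous beta-catenin; compound dosing: 5 µM primary single dose, 0.1% DMSO, 0.02–20 µM confirmation series; incubation: 24 h compound exposure at 37°C, 5% CO2; signal: beta-catenin immunofluorescence imaging with DAPI; evaluation: % activation, nuclear-to-cytoplasmic median beta-catenin signal ratio per cell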
Arbovirus inh – antivirals against arbovirus infection, primary screen, cell-based, full library, 10K replicate subset; inhibition, % at 10 µM; AID 1251, 2008; arbovirus infection cell-based antiviral screen; hit rate 0.37% among 200,000; in the data active = inhibition above about 30%
Autophagy HCS – autophagy modulators in MEF cells, primary screen, imaging, high-content, MEF GFP-LC3. AID 463193, 2010. hit rate 0.98% among 190,000. MEF GFP-LC3 puncta imaging; test concentration mostly 10 µM. calls only at 10 µM (by protocol);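 active = percentage of spot-positive cells more than 3 SD above its plate mean, without a fluorescence outlier flag or 80% toxicity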;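 also: spot-positive cell cutoff set from DMSO-treated cells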
MT stabilize HCS – microtubule stabilizers in HeLa cells, primary screen, imaging, high-content imaging. hit rate 0.83% among 200,000. HeLa tubulin immunostaining HCS, 24 h; share of cells brighter than vehicle mean+2SD. % tubulin-high responders, % at 10 µM;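 active = plate Z-score above 3 for both tubulin-high and condensed-nucleus cell shares, with cell loss under 80%, at 10 µM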;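 also: anti alpha tubulin signal scored within the nucleus-defined area of each cell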
ABCG2 inh – ABCG2 efflux pump inhibitors, primary screen, multiplex with ABCB1, IgMXP3 cells, flow cytometry; inhibition, % at 6.6 µM; Broad substrate specificity ATP-binding cassette transporter ABCG2 (Homo sapiens), Q9UNQ0; JC-1 efflux; hit rate 0.1% among 190,000; AID 1325, 2008;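 active = inhibition above 80%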;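 also: 0% = DMSO and 100% = nicardipine control wells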
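Test system: ABCG2 IgMXP3 and barcoded ABCB1 CCRF-Adr cell mix; Schedule: cells with compound and JC-1, 10 min at 25 °C, rotating, no wash; Technique: flow cytometry of retained JC-1 fluorescence; Measure: % inhibition of efflux relative to nicardipine and DMSO; Controls: nicardipine high and DMSO low controls.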
* hit, by the source's call; i = inactive; · = no result shown; + = active, no number.

SMILES	ABCB1 inh	bCat nuc transl	Arbovirus inh	Autophagy HCS	MT stabilize HCS	ABCG2 inh
CCCc1nc2sc3c(SCC(=O)NCc4ccco4)ncnc3c2c2c1CCC2	0	77*	15	i	15*	-1
CCOC(=O)C1CCCn2c1nc1sc3c(c1c2=O)CCCC3 (stereo not given)	1	·	3	i	2	3
COc1ccc(CCC(=O)Nc2ccc(-c3noc(-c4ccc(OC)c(OC)c4)n3)cc2)cc1	-1	·	5	+	3	-2
C=CCNC(=O)c1onc(CSc2ccccc2)c1C(=O)O	1	-1	12	i	3	6
CCCC(C(=O)NCc1ccccc1)N(C(=O)Cn1nnc(-c2cccs2)n1)c1ccc2c(c1)OCCO2 (stereo not given)	2	2	-14	+	2	1
CC(C(=O)N1CCc2ccccc21)N1CCc2ccccc2C1 (stereo not given)	0	2	7	i	2	9
Nc1cc(=O)[nH]c(N2CCN(c3ccccc3)CC2)n1	1	-2	2	+	6	3
O=[N+]([O-])c1cccc(CNc2ccc3c(c2)CCC3)c1	1	·	-11	i	2	2
CCN(CC)CCCNc1nc2cc(OC)c(OC)cc2c2nc(-c3cccnc3)nn12	0	-1	-13	i	0	2
O=C(Cc1n[nH]c(=O)c2ccccc12)OCC(=O)c1ccc2c(c1)OCCO2	1	18	-5	i	21*	3
CCOc1ccc(N(CC(=O)O)S(=O)(=O)c2ccc(OC)c(OC)c2)cc1	0	0	3	i	7	0
Cc1nc(Nc2ccc(C(=O)O)cc2)sc1-c1ccccc1	0	2	-15	i	2	21
CCOCCOC(=O)c1[nH]c2c(c1C)C(=O)CC(c1cccs1)C2 (stereo not given)	0	63*	-5	+	13	4
COc1ccc(N2CCN(c3oc(Cc4ccccc4)nc3C#N)CC2)cc1	1	2	-17	i	29*	5
O=C(Nc1nnc(SCC(=O)N2CCCCC2)s1)C1CCCCC1	0	-1	3	i	3	32
COc1ccc(-c2c(C#N)c(N)nc3c2CCc2ccccc2-3)cc1OC	2	·	-16	i	34*	4
COc1ccc(-c2nc(-c3ccc(NC(=O)c4ccc(Br)o4)cc3)no2)cc1OC	-1	-3	4	i	3	-7
O=C(O)c1ccc2c(=O)n3c(nc2c1)/C(=C/c1ccccc1C(F)(F)F)CCCC3	0	1	0	+	5	13
Cc1ccc(S(=O)(=O)N2CCOCC2)cc1NC(=O)COC(=O)c1cc(=O)c2ccccc2o1	0	1	14	+	2	6
COc1ccc(/C=N/NC(=O)c2cccc(Br)c2)cc1Cn1cc(Cl)cn1	0	·	-16	i	41*	-2
CCc1cc2c3c(c1)C1(C(=O)N3C(C)(C)CC2C)C(C#N)=C(N)N2C(=C1C#N)Nc1ccccc12 (stereo not given)	2	-1	-12	i	4	0
Cn1cc(/C=N\NC(=O)C2COc3ccccc3O2)c2ccccc21 (stereo not given)	0	4	-10	i	20	8
C/C(=N\N1CCN(C)CC1)c1ccc(OC(F)F)cc1	1	-2	-2	+	3	5
O=C(c1ccccc1F)N1CCN(C2CCC(c3ccccc3)CC2)CC1 (stereo not given)	1	1	-4	i	·	2
COc1ccc2nc(NCCO)[nH]c2c1	1	-9	10	i	5	6
SMILES	ABCB1 inh	bCat nuc transl	Arbovirus inh	Autophagy HCS	MT stabilize HCS	ABCG2 inh
CCn1nc(C)c(NC(=O)c2ccc(Cl)cc2)c1C	1	1	8	i	2	6
O=C1c2cccc3c(N4CCCCC4)ccc(c23)C(=O)N1c1ccccn1	3	-1	21	i	4	6
CN(CCNC(=O)C1CC(=O)N(C2CCCC2)C1)Cc1ccccc1 (stereo not given)	·	·	2	i	3	·
CC(=O)Nc1cccc(C(=O)Nc2ccccc2N2CCOCC2)c1	0	-4	-11	i	32*	1
Cc1c(C(=O)N2CCN(c3ccc(C(F)(F)F)cn3)CC2)oc2ccccc12	0	·	5	i	1	16
COc1ccc2nc(NC(=O)c3cccc(OCc4c(C)noc4C)c3)sc2c1	0	72*	-16	i	30*	-2
